Experimental data from the M2OR odorant receptor database.

Tests used:
Conditions in all cases: stereoisomer not certain
OR10G2 (Homo sapiens) = target: T1, OR10G2 (Homo sapiens) (UniProt Q8NGC3)
T1 sequence (whole entry): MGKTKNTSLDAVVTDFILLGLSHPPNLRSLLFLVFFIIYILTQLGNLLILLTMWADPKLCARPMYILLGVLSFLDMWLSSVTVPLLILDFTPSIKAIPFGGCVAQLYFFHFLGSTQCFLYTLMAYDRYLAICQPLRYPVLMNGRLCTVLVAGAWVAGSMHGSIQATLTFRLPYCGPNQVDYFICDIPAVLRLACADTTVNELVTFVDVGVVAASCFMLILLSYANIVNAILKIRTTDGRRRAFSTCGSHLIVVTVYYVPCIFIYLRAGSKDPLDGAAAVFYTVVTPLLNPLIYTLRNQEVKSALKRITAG
In short: (§1)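 Each entry records the cell line, G-protein, co-transfected protein and tags used. Methods varied with the source, often transient luciferase assays in mammalian cell lines. A receptor–molecule pair is called responsive (active) if the original authors judged its signal statistically different from baseline and non-responsive (inactive) otherwise.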

OR10G3 (Homo sapiens) = target: T2, OR10G3 (Homo sapiens) (UniProt Q8NGC4)
T2 sequence (whole entry): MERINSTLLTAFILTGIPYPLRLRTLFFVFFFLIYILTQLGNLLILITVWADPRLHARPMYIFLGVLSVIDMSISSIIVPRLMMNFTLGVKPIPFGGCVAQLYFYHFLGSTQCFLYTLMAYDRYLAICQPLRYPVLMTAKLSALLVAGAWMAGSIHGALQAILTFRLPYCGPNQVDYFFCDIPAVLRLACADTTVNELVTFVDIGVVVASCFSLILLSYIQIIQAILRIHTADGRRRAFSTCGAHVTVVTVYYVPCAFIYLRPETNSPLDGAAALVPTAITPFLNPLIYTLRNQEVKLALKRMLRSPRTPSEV
In short: as §1

OR10G4 (Homo sapiens) = target: T3, OR10G4 (Homo sapiens) (UniProt Q8NGN3)
T3 sequence (whole entry): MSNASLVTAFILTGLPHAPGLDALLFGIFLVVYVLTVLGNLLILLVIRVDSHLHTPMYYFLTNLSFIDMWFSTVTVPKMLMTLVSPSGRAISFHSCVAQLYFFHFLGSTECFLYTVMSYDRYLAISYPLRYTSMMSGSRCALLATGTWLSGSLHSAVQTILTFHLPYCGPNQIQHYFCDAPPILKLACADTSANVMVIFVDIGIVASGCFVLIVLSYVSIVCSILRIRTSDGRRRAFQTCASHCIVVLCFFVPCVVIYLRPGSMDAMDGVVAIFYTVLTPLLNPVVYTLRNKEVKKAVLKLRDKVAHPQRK
In short: as §1

OR10G6 (Homo sapiens) = target: T4, OR10G6 (Homo sapiens) (UniProt Q8NH81)
T4 sequence (whole entry): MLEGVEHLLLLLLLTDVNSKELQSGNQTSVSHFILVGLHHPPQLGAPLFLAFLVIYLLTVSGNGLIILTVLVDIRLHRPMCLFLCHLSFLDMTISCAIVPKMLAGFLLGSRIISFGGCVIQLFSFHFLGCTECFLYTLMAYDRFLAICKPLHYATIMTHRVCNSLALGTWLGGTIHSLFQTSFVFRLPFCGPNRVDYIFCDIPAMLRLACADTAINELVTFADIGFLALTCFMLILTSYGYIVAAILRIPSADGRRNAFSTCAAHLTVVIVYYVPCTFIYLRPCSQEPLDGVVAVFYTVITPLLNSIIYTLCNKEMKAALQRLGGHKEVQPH
In short: as §1

OR10G7 (Homo sapiens) = target: T5, OR10G7 (Homo sapiens) (UniProt Q8NGN6)
T5 sequence (whole entry): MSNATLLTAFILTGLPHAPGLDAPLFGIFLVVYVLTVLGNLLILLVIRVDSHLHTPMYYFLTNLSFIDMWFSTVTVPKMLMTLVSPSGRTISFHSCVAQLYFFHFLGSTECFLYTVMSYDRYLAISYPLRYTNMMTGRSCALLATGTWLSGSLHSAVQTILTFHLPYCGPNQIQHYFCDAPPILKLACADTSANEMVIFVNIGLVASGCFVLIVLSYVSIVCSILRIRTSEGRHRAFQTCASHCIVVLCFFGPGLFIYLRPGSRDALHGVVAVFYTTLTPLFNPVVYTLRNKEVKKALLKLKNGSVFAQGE
In short: as §1

OR10G8 (Homo sapiens) = target: T6, OR10G8 (Homo sapiens) (UniProt Q8NGN5)
T6 sequence (whole entry): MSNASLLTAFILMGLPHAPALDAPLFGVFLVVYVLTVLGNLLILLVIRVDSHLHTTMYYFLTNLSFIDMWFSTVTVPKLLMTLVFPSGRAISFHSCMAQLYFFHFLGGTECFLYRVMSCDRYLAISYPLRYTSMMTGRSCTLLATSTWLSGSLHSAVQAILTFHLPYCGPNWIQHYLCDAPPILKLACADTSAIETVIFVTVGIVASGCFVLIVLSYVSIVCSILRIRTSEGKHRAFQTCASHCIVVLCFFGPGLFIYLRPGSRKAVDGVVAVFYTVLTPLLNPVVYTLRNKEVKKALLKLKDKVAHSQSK
In short: as §1

OR10G9 (Homo sapiens) = target: T7, OR10G9 (Homo sapiens) (UniProt Q8NGN4)
T7 sequence (whole entry): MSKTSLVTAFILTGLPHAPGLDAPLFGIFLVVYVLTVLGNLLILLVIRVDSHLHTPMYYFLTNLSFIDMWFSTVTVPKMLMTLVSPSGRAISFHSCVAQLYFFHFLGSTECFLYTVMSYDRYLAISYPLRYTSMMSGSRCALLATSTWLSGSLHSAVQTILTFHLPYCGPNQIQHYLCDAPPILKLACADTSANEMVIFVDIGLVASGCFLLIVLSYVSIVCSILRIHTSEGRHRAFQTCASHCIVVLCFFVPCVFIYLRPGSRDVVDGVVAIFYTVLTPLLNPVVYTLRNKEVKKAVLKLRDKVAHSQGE
In short: as §1

OR10H1 (Homo sapiens) = target: T8, OR10H1 (Homo sapiens) (UniProt Q9Y4A9)
T8 sequence (whole entry): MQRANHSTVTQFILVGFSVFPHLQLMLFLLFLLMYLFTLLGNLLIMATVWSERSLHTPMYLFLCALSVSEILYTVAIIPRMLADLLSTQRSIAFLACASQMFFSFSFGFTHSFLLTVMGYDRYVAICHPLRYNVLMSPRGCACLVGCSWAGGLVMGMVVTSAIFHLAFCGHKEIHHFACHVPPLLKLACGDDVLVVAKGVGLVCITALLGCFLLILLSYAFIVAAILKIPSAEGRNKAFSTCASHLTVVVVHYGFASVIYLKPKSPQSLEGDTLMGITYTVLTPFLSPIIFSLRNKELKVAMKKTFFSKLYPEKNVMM
In short: as §1

OR10H2 (Homo sapiens) = target: T9, OR10H2 (Homo sapiens) (UniProt O60403)
T9 sequence (whole entry): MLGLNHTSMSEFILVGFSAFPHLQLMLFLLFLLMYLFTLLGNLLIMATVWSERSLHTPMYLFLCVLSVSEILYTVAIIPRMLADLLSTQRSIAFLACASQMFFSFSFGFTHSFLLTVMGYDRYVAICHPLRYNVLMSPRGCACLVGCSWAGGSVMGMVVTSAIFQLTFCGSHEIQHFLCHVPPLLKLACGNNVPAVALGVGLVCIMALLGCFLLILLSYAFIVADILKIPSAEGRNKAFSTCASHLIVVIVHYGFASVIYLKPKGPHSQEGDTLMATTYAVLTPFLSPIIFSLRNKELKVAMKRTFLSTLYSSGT
In short: as §1

OR10H3 (Homo sapiens) = target: T10, OR10H3 (Homo sapiens) (UniProt O60404)
T10 sequence (whole entry): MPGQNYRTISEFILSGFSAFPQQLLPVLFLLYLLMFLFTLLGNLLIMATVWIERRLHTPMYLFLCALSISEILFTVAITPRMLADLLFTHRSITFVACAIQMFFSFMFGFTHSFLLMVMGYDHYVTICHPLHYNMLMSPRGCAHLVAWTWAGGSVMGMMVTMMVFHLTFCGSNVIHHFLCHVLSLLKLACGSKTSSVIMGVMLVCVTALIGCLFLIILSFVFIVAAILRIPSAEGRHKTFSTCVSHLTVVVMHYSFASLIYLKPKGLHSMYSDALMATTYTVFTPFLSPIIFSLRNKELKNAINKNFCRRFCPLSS
In short: as §1

Measured: odorant receptor agonist call

CC(CO)CS (configuration not stated)
inactive: all assays above

CC1CCCCCCCCCCCCC(=O)C1 (configuration not stated)
inactive: all assays above

CCC1OC(=O)C(O)=C1C (configuration not stated)
inactive: all assays above

CCC(S)C(C)CO (configuration not stated)
inactive: all assays above

CC1=C(O)C(=O)C(C)O1 (configuration not stated)
inactive: all assays above

CCCCCCC=CCCC=O
inactive: all assays above

CCCCCCCCC(=O)O
inactive: OR10G8 (Homo sapiens)

CC1=C(O)C(=O)OC1C (configuration not stated)
inactive: all assays above

c1ccccc1
inactive: OR10H1 (Homo sapiens)

CCCC(S)CCOC(C)=O (configuration not stated)
inactive: all assays above

CCCCC(S)C(C)CO (configuration not stated)
inactive: all assays above

CCC1OC(C)=C(O)C1=O (configuration not stated)
inactive: all assays above

Cc1cnc(C)c(C)n1
inactive: all assays above

CCCCCC(=O)C(C)C(C)=O (configuration not stated)
inactive: all assays above

CC(=O)c1c(C)c([N+](=O)[O-])c(C(C)(C)C)c([N+](=O)[O-])c1C
inactive: all assays above

CC1=NC(C)C(C)S1 (configuration not stated)
inactive: all assays above

CCCCCC(S)C(C)CO (configuration not stated)
inactive: all assays above
